Results taken from ChEMBL document CHEMBL1145271 (Bioorg Med Chem Lett, 2005).

Key:
[1] = target: T1, Kappa-type opioid receptor (Homo sapiens, UniProt P41145); test: Effective concentration for activation of human Opioid receptor kappa 1 expressed in chinese hamster ovary cells to enhance [35S]GTP-gamma-S, binding; type: functional, cell-based
How it was run: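 EC50 for human κ-opioid receptor activation, read as enhancement of [35S]GTPγS binding. Mean of at least three independent experiments, each run in duplicate.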

[2] = target: T1, Kappa-type opioid receptor; test: Inhibition of [3H]diprenorphine binding to human Opioid receptor kappa 1 expressed in chinese hamster ovary cells; type: cell-based, CHO
How it was run: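 Ki from inhibition of [3H]diprenorphine binding to human κ-opioid receptor. Mean of at least three independent experiments, each run in duplicate.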

[3] = target: T1, Kappa-type opioid receptor; test: Activation of human Opioid receptor kappa 1 expressed in chinese hamster ovary cells to enhance [35S]GTP-gamma-S, binding compared to U50,488H; type: functional, cell-based
How it was run: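 Agonist efficacy at human κ-opioid receptor, read as enhancement of [35S]GTPγS binding and expressed as % of the maximal response to U50,488H. Mean of at least three independent experiments, each run in duplicate.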

T1 sequence (P41145 whole entry): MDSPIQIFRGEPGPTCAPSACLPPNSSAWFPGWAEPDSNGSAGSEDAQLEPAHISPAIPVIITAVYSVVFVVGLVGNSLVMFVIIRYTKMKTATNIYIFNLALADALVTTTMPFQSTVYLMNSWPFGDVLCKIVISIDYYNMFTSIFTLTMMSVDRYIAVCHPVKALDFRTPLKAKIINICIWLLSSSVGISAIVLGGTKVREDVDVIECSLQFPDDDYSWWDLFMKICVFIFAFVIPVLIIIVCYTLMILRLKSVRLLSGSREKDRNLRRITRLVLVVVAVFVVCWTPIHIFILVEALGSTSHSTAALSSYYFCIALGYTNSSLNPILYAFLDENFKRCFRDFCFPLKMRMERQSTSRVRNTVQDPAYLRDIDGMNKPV

SMILES	EC50 [1] [µM]	Ki [2] [µM]	Efficacy [3] [%]
CCNC(=O)O[C@H]1C[C@@H](C(=O)OC)[C@]2(C)CC[C@H]3C(=O)O[C@H](c4ccoc4)C[C@]3(C)[C@H]2C1=O	> 1	0.462	–
COC(=O)[C@@H]1C[C@H](OC(N)=O)C(=O)[C@H]2[C@@]1(C)CC[C@H]1C(=O)O[C@H](c3ccoc3)C[C@]21C	0.0062	0.0032	99
COC(=O)[C@@H]1C[C@H](OC(=O)CNC(C)=O)C(=O)[C@H]2[C@@]1(C)CC[C@H]1C(=O)O[C@H](c3ccoc3)C[C@]21C	–	> 10	–
CCCO[C@H]1C[C@@H](C(=O)OC)[C@]2(C)CC[C@H]3C(=O)O[C@H](c4ccoc4)C[C@]3(C)[C@H]2C1=O [SALVINORIN A PROPYL ETHER]	0.0674	0.0287	100
COC(=O)[C@@H]1C[C@H](OC(=O)[C@H](C)N)C(=O)[C@H]2[C@@]1(C)CC[C@H]1C(=O)O[C@H](c3ccoc3)C[C@]21C	–	> 10	–
COC(=O)[C@@H]1C[C@@H](N(C)C)C(=O)[C@H]2[C@@]1(C)CC[C@H]1C(=O)O[C@H](c3ccoc3)C[C@]21C	0.343	0.0909	105
COC(=O)[C@@H]1C[C@H](OC(=O)CN(C)C)C(=O)[C@H]2[C@@]1(C)CC[C@H]1C(=O)O[C@H](c3ccoc3)C[C@]21C	–	> 10	–
COC(=O)[C@@H]1C[C@H](OCc2ccccc2)C(=O)[C@H]2[C@@]1(C)CCC1C(=O)O[C@H](c3ccoc3)C[C@@]12C (stereo partly drawn)	0.161	0.0757	–
CN[C@@H]1C[C@@H](C(=O)OC)[C@]2(C)CC[C@H]3C(=O)O[C@H](c4ccoc4)C[C@]3(C)[C@H]2C1=O	–	> 10	–
CCCC(=O)O[C@H]1C[C@@H](C(=O)OC)[C@]2(C)CC[C@H]3C(=O)O[C@H](c4ccoc4)C[C@]3(C)[C@H]2C1=O	0.0099	0.0049	97
CCN[C@@H]1C[C@@H](C(=O)OC)[C@]2(C)CC[C@H]3C(=O)O[C@H](c4ccoc4)C[C@]3(C)[C@H]2C1=O	0.0689	0.0289	–
COC(=O)[C@@H]1C[C@H](OC)C(=O)[C@H]2[C@@]1(C)CC[C@H]1C(=O)O[C@H](c3ccoc3)C[C@]21C	0.389	0.22	98
CCCCO[C@H]1C[C@@H](C(=O)OC)[C@]2(C)CCC3C(=O)O[C@H](c4ccoc4)C[C@]3(C)[C@H]2C1=O (stereo partly drawn)	0.104	0.0358	–
CCC(=O)O[C@H]1C[C@@H](C(=O)OC)[C@]2(C)CC[C@H]3C(=O)O[C@H](c4ccoc4)C[C@]3(C)[C@H]2C1=O	0.0204	0.0072	94
CCO[C@H]1C[C@@H](C(=O)OC)[C@]2(C)CC[C@H]3C(=O)O[C@H](c4ccoc4)C[C@]3(C)[C@H]2C1=O	–	–	103
C=CCO[C@H]1C[C@@H](C(=O)OC)[C@]2(C)CCC3C(=O)O[C@H](c4ccoc4)C[C@]3(C)[C@H]2C1=O (stereo partly drawn)	0.145	0.0601	106
CNC(=O)O[C@H]1C[C@@H](C(=O)OC)[C@]2(C)CC[C@H]3C(=O)O[C@H](c4ccoc4)C[C@]3(C)[C@H]2C1=O	0.201	0.083	81
COC(=O)[C@@H]1C[C@H](O)C(=O)[C@H]2[C@@]1(C)CC[C@H]1C(=O)O[C@H](c3ccoc3)C[C@]21C	–	–	98
